V1R ag counter – counter-screen for oxytocin receptor agonists: human V1a receptor agonists | AID 2797 | P37288 | activation, % at 3 µM | CHO-V1R cells, Fluo-8 calcium fluorescence, agonist mode; 0% DMSO, 100% 3 nM vasopressin | 0.25% of 320,000 active;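 active = activation above the mean activation of all tested compounds plus 3 SD, per screening run, cut at about 20% in these data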;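 note: signal is peak over basal fluorescence ratio across a 100 second FLIPR read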
Target sequence (P37288 whole entry, looked up): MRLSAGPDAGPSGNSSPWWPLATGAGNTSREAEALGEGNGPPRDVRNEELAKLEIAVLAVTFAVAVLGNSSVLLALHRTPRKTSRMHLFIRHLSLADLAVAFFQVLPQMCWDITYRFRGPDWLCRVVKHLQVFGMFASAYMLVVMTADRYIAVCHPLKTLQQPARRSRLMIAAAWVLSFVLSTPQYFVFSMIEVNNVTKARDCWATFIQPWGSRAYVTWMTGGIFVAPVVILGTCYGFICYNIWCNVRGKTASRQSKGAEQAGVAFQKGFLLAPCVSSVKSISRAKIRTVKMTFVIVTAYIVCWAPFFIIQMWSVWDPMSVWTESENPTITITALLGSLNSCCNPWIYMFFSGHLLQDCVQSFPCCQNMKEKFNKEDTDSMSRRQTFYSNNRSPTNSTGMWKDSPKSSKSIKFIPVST
TAAR1 ag – agonists of human TAAR1; Q96RJ0; CHO RD-HGA16 TAAR1, Fluo-8 calcium fluorescence; vehicle wells 0%, saturating PEA agonist 100%; activation, % at 3 µM; 0.99% of 360,000 active;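 active = activation above the mean activation of all test compounds in the run plus 3 SD, cut at about 38% in these data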
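Signal – calcium-sensitive Fluo-8 signal, excitation 470-495, emission 515-575 nm · System – RD-HGA16 (CHO) cells co-expressing Gα16 and hTAAR1 · Incubation – 17-24 h seeding, 75 min 37 °C dye, 30 min RT · Compound dosing – 3 µM single concentration · Repeats – no replicates (n 1)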
OXTR ag – human OXTR agonism. CHO-OTR cells, Fluo-8 calcium fluorescence; normalized: DMSO 0%, oxytocin 100%. AID 2435. 0.32% of 320,000 active. P30559. activation, % at 3 µM;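 active = activation above the mean of all tested compounds plus 3 SD, cutoff set per screening run, cut at about 20% in these data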;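 note: peak over basal fluorescence ratio from a 100 s FLIPR kinetic read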
OXTR potentiator – potentiates the human oxytocin receptor response | activation, % at 3 µM | P30559 | CHO-OTR cells, Fluo-8 calcium fluorescence, potentiator mode; 0% = oxytocin EC15, 100% = EC100 | 0.061% of 320,000 active | AID 2445;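 active = activation above that plate's cutoff, the mean activation of tested compounds plus 3 SD, cut at about 6.6% in these data, passing the limit was not always enough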;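 note: 100% uses oxytocin at 75 nM as the full agonist control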
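Assay system: CHO cell line stably expressing human OTR. Reagent: EC15 oxytocin agonist. Dosing: single dose, 3.0 µM nominal final compound concentration. Timing: compound 6 min at room temperature before oxytocin, 100 s read. Signal: kinetic Fluo-8 calcium fluorescence. Controls: oxytocin EC15 low and EC100 high.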
TAAR1 antagonist – antagonists of human TAAR1; CHO RD-HGA16 TAAR1, Fluo-8 calcium fluorescence, antagonist; inhibition, % at 3 µM; 1.5% of 360,000 active;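 active = inhibition above a per-plate cutoff, the mean inhibition of test compounds on that plate plus 3 SD, cut at about 49% in these data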;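 note: 0% = DMSO plus EC80 beta-PEA response and 100% = DMSO alone without agonist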
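Test system – hTAAR1-expressing CHO RD-HGA16 cells, Gα16-coupled · Reagent – β-PEA at EC80 concentration, post-compound challenge · Compound dosing – 3 µM, single point · Timing – 140 s kinetic read after compound, 140 s after agonist · Detection – Fluo-8 intracellular calcium dye fluorescence, real-time kinetic reads · Control set – DMSO and EC80 PEA controls · Repeats – n of 1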
TAAR1 ag conf – confirmation of human TAAR1 agonists; activation, % at 3 µM; shares compounds with TAAR1 ag; 82% of 2,400 active; AID 651783; CHO RD-HGA16 TAAR1, Fluo-8 calcium fluorescence; scaled: DMSO 0%, maximal phenethylamine 100%;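 active = activation above a cutoff set at the run's mean compound activation plus 3 SD, cut at about 39% in these data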
Ga16 nonsel ag – nonselective agonism, TAAR1 counter-screen; AID 651787; shares compounds with TAAR1 ag; activation, % at 3 µM; CHO-Ga16 parental, Fluo-8 calcium fluorescence; normalized to maximal ATP response, DMSO zero; 50% of 2,400 active;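 active = activation above the run cutoff, the mean activation over all tested wells plus 3 SD, cut at about 12% in these data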;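 note: 0% = DMSO wells and 100% = maximal ATP response on the peak over basal ratio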
TAAR1 desensitize – counter-screen for human TAAR1 agonists: agonists that desensitize TAAR1 | shares compounds with TAAR1 ag | CHO RD-HGA16 hTAAR1, Fluo-8 calcium, beta-PEA response inhibition | inhibition, % at 3 µM | 46% of 2,400 active;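 active = inhibition above the run cutoff, the mean inhibition of all test compounds plus 3 SD, cut at about 49% in these data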;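 note: beta-PEA stimulus applied at its EC80; loss of beta-PEA calcium signal after compound pretreatment read as receptor desensitization; 0% = DMSO with beta-PEA at EC80 and 100% = DMSO alone without agonist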
Ga16 nonsel ant – nonselective Ga16 antagonism, counter-screen. shares compounds with TAAR1 ag. CHO-Ga16 ATP-induced calcium, Fluo-8 fluorescence. inhibition, % at 3 µM. 39% of 2,400 active. AID 651952;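 active = inhibition above the plate's mean compound inhibition plus 3 SD, computed per plate, cut at about 22% in these data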;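 note: 0% = EC80 ATP with DMSO and 100% = DMSO wells without ATP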
* = called active by the depositor; · = not tested or not shown. This is a sample that favours compounds with a hit; in the whole collection about 2.3% have one here.

SMILES	V1R ag counter	TAAR1 ag	OXTR ag	OXTR potentiator	TAAR1 antagonist	TAAR1 ag conf	Ga16 nonsel ag	TAAR1 desensitize	Ga16 nonsel ant
Cn1nc(C(F)(F)F)c(-c2cccc(C(F)(F)F)c2)c1NC(=O)Nc1ccc(F)cc1	14	5	13	-15	-1	·	·	·	·
CCN(CCn1cccn1)C(=O)CC1C(=O)NCCN1CCc1ccccc1 (stereo not given)	1	78*	-1	-8	30	93*	2	82*	2
O=C(CCc1nc(-c2ccccc2Cl)no1)NCCc1ccccc1	2	58*	0	-10	-9	68*	2	43	11
Clc1ccc2nc(N3CCNCC3)nc(-c3ccccc3)c2c1	0	57*	4	-4	-5	58*	29*	34	14
N#CC1=C(N)OC2=C(CC/C2=C\c2ccccc2)C1c1ccccc1 (stereo not given)	26*	64*	28*	-19	71*	46*	69*	67*	77*
CC1=C(C)CS(=O)N(S(=O)(=O)c2ccc(Cl)cc2)C1 (stereo not given)	6	77*	2	-7	36	77*	54*	26	15
COc1ccccc1NS(=O)(=O)c1cccc(NC(=O)Nc2ccc(Cl)cc2)c1	10	56*	9	-19	76*	46*	19*	93*	58*
CN(CCNC(=O)c1cn(C)c2ccc(S(=O)(=O)N(C)C)cc2c1=O)CCc1ccccc1	0	44*	0	-4	-17	55*	1	5	-8
Cc1ccc(S(=O)(=O)n2ccc(OC(=O)c3cccs3)n2)cc1	3	99*	0	-4	19	81*	45*	26	21
CCc1cc(=O)oc2cc(C)c(CN3CCCC(C)C3)c(O)c12 (stereo not given)	0	51*	1	2	7	82*	1	40	0
Cc1ccccc1OCc1nnc(SCC(=O)Nc2ccc3c(c2)oc2ccccc23)n1C	0	8	1	0	4	·	·	·	·
COc1ccccc1NC(=O)c1cc(-c2cc(OC)c(OC)c(OC)c2)nc2ccccc12	0	2	0	-3	19	·	·	·	·
CCN(CC)c1ccc(/C=C/C(=O)C2C(=O)C=C(C)OC2=O)cc1 (stereo not given)	141*	406*	158*	-29	108*	536*	664*	109*	105*
Cn1c(=O)c2c(nc(N3CCCCCC3)n2Cc2cccc3ccccc23)n(C)c1=O	1	66*	1	-7	11	72*	42*	35	28*
Cc1ccc(-n2nc3c(=O)n(CCCC(=O)NCCc4ccccc4)nc(C)c3c2C)cc1	-1	41*	-2	-9	-23	36	5	-1	8
CC(=O)Nc1cc(-c2ccccc2N(C)C)cn2c(-c3ccccc3)cnc12	·	19	·	·	40	·	·	·	·
NC(Cc1ccc(F)cc1)c1csc(Nc2ccc(S(N)(=O)=O)cc2)n1 (stereo not given)	·	61*	·	·	19	76*	7	53*	7
N=C1/C(=C\c2coc3ccccc3c2=O)C(=O)N=C2SC=CN12	84*	148*	116*	-10	60*	110*	118*	75*	75*
O=C(N/N=C\c1c(O)ccc2ccccc12)c1cncc(Br)c1	155*	121*	152*	-17	59*	72*	90*	52*	58*
CCCOc1ccc(C(=O)NNC(=S)NC(=O)c2cc(-c3ccccc3)nc3ccccc23)cc1	1	55*	0	-14	22	83*	72*	77*	74*
CCN(CC)c1ccc(C(=C2C=CC(=[N+](CC)CC)C=C2)c2ccc(N(CC)CC)cc2)cc1	·	50*	·	·	95*	68*	45*	92*	84*
c1ccc(Nc2nc3ccccc3o2)cc1	-2	3	-1	-1	-4	·	·	·	·
Cc1ccc(Nc2c(N)c(=O)oc3ccccc23)cc1	-1	20	0	-15	10	·	·	·	·
COc1ccc(NC(=O)CSCC(=O)N2CCN(c3cccc(C(F)(F)F)c3)CC2)cc1	6	0	5	-9	-15	·	·	·	·
CC(C)[C@H](NC(=O)C1CCCC1)C(=O)N1CCC[C@H]1C(=O)NCCc1ccccc1Cl	·	87*	·	·	75*	85*	-1	87*	3
SMILES	V1R ag counter	TAAR1 ag	OXTR ag	OXTR potentiator	TAAR1 antagonist	TAAR1 ag conf	Ga16 nonsel ag	TAAR1 desensitize	Ga16 nonsel ant
Cc1ccc(CNC(=O)c2cccc3c2C(=O)c2ccc(N4CCOCC4)cc2S3(=O)=O)cc1	2	23	1	-6	40	·	·	·	·
C=CCN=C1NC(c2cccc(F)c2)C(C(=O)OC)=C(C)N1Cc1cccc(C(F)(F)F)c1 (stereo not given)	·	107*	·	·	92*	89*	55*	92*	73*
CCn1c(SCC(=O)N2CCCc3ccccc32)nnc1-c1c[nH]c2ccccc12	1	5	1	-19	22	·	·	·	·
COc1ccc(CCn2c(C)cc(C(=O)COC(=O)c3cnc(C)cn3)c2C)cc1	-1	7	0	-4	6	·	·	·	·
CN(C)C(CNC(=O)c1ccc(NS(=O)(=O)c2ccc(F)cc2)cc1)c1ccco1 (stereo not given)	0	2	2	-7	-9	·	·	·	·
CCCOc1ccc2oc(=O)c3c(c2c1)CCCN3C(=O)CN1CCc2ccccc2C1	0	73*	-2	-2	3	54*	-1	13	11
N=c1sccn1CC(=O)NC(=O)NC1CCCC1	0	11	5	-2	-20	·	·	·	·
CSC(=Nc1ccccc1)C1=C(O)COC1=O	0	5	-1	-9	1	·	·	·	·
CC1(C)Cc2cccc(OCC(=O)N3CCN(c4ccccc4F)CC3)c2O1	-1	1	-2	-2	22	·	·	·	·
COC(CNC(=O)c1ccc(N2CCc3ccccc32)c([N+](=O)[O-])c1)OC	11	3	10	-15	7	·	·	·	·
CC[C@@H]1Cc2[nH][nH]c(=O)c2[C@@H](c2ccc(Cl)cc2)O1	·	1	·	·	-10	·	·	·	·
O=C(CNc1ccc(F)cc1)c1ccccc1	0	14	0	-16	-2	·	·	·	·
CC(=O)NC(CC(=O)Nc1cc(Cl)ccc1-n1cncn1)c1ccccc1 (stereo not given)	0	1	0	-3	-14	·	·	·	·
CCCc1ccc(-c2cc(C(=O)N3CCN(c4ccccn4)CC3)c3ccccc3n2)cc1	0	1	0	-11	15	·	·	·	·

Source: PubChem
